# Screening data: PubChem, Johns Hopkins Ion Channel Center
# TRPC4 potent: allosterically enhances the mouse TRPC4 cation channel; Q9QUQ5; HEK293 TRPC4beta/mu-opioid, DAMGO EC20, Fluo-4 Ca2+ flux; hits give high values; B-score at 10 µM; 0.42% of 310,000 active;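 active = B-score of calcium response area above 5 SD of library B-scores, with initial fluorescence ratio within 5 SD of library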
# TRPC6 activator: mouse TRPC6 channel activation. HEK293-TRPC6 membrane potential dye fluorescence; hits give high values. B-score at 10 µM. 0.13% of 310,000 active. AID 2550;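 active = B-score of the integrated fluorescence ratio above library mean plus 3 SD, and starting fluorescence ratio within library mean plus 5 SD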;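 note: higher score means more depolarization so channel activation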
# Kir21 block: Kir2.1 (mouse) channel inhibition; HEK293-Kir2.1, FluxOR thallium flux fluorescence; hits give low values; B-score at 10 µM; 0.85% of 310,000 active; AID 1672;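 active = fluorescence ratio B-score at or below minus 3 SD of library scores, with starting-brightness B-score within 2 SD, cut at about -4.2 in these data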;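 note: channel flux triggered by added potassium and thallium sulfate stimulus; B-score of peak minus minimum fluorescence over baseline after thallium stimulus; more negative B-score means stronger Kir2.1 block with less thallium influx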
# Target sequence (P35561 whole entry, looked up): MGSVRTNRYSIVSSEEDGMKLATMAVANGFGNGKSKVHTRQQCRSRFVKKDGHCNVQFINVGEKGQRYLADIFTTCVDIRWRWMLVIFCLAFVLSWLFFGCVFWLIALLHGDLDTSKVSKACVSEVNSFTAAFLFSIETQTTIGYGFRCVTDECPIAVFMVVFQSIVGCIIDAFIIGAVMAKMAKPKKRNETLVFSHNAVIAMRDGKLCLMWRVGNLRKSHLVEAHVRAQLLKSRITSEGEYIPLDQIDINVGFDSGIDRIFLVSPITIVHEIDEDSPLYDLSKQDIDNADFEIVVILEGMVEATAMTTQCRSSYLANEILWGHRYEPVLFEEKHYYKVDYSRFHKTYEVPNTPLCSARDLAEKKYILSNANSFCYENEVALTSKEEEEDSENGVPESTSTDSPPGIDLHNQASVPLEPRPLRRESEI
# TRPC4 act: TRPC4 (mouse) channel activation; 0.49% of 310,000 active; B-score at 10 µM; HEK293 TRPC4beta/mu-opioid, Fluo4 calcium fluorescence; hits give high values; AID 2237; Q9QUQ5;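 active = B-score above 5 SD of library B-scores, and initial fluorescence ratio not above library mean plus 5 SD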;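 note: positive B-score marks a calcium rise read as TRPC4 activation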
#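 System: HEK293 cells stably co-expressing mouse TRPC4beta and mu-opioid receptor; Schedule: Fluo4 dye loading 45 min at room temperature, 110 s recording; Detection: Fluo4 fluorescence, kinetic; Evaluation: B-scored integrated calcium fluorescence ratio; Controls: buffer (low) and maximal DAMGO (high).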
# TRPC6 inh: blocks the mouse TRPC6 cation channel; B-score at 10 µM; 1.1% of 310,000 active; Q61143; HEK293-TRPC6, membrane potential dye, ACh-evoked depolarization; hits give low values;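 active = B-score under library mean minus 3 SD, initial fluorescence not abnormally high, positive integrated signal ratio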;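 note: B-score derived from integrated fluorescence ratio over the kinetic read; more negative B-score means stronger inhibition of depolarization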
# TRPC4 block: TRPC4 (mouse) channel inhibition; HEK293 TRPC4beta/mu-opioid, DAMGO-evoked Fluo4 calcium flux; hits give low values; Q9QUQ5; B-score at 10 µM; 0.39% of 300,000 active;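 active = B-score over 3 SD under the library average, no early fluorescence shift, positive overall ratio signal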
#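 Material: HEK293 cells with stable TRPC4beta plus mu-opioid receptor expression; probe or stimulus: DAMGO in two steps, submaximal then maximal; technique: Fluo4 calcium fluorescence by kinetic imaging, 5 s 1 Hz baseline; measure: integrated fluorescence ratio relative to baseline, converted to per-well B score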
# TRPC4 sel inh 2: second selectivity test of TRPC6 inhibitors: effect on mouse TRPC4 | shares compounds with TRPC6 inh | HEK293 TRPC4/MOR, membrane potential dye fluorescence; channel activated by saturating DAMGO dose | inhibition, % at 10 µM | 42% of 920 active | AID 2776;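 active = compounds whose fluorescence signal differed from control wells by over 3 SD, either direction, in both duplicate plates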
# TRPC4 spec: selectivity of TRPC6 inhibitors: effect on mouse TRPC4; 61% of 920 active; activity change, negative = inhibition, % at 10 µM; HEK293 TRPC4/mu-opioid, membrane potential fluorescence; shares compounds with TRPC6 inh;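 active = rise or fall in signal beyond 3 SD of buffer-only wells in both replicate plates, either sign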;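 note: integrated kinetic ratio of fluorescence range over baseline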
# HEK293 MPD ctr 2-1: second counter-screen for TRPC6 inhibitors: parental HEK293 cells. shares compounds with TRPC6 inh. parental HEK293 membrane potential dye fluorescence; maximal acetylcholine challenge after compound addition. signal change vs control, % at 10 µM. 31% of 920 active. AID 2779;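 active = membrane potential signal moving either way by over 3 SD of the maximum-effect control, in both duplicate plates, meaning non-specific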
# HEK293 MPD ctr-1: parental HEK293 nonspecific activity of TRPC6 inhibitors; shares compounds with TRPC6 inh; 60% of 920 active; membrane potential signal change, % at 10 µM; AID 2780; parental HEK293 membrane potential dye fluorescence;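 active = membrane potential signal shifting up or down by more than 3 SD of buffer-only wells, on both duplicate plates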
# HEK293 MPD ctr-2: parental HEK293 nonspecific activity of TRPC6 modulators | shares compounds with TRPC6 inh | membrane potential dye fluorescence | membrane potential signal change, % at 10 µM | 51% of 2,400 active | AID 488924;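 active = membrane potential signal moves up or down beyond 5 SD from buffer-only wells, on both duplicate plates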
# HEK293 MPD ctr 2-2: second counter-screen for TRPC6 modulators: effect in parental HEK293 cells; shares compounds with TRPC6 inh; AID 488926; membrane potential dye fluorescence; after compound, maximal acetylcholine stimulation; inhibition, % at 10 µM; 14% of 2,400 active;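 active = membrane potential signal drops by more than 5 SD from the mean control signal, in both duplicate plates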
# TRPC4/MOR mod: mouse TRPC4 off-target activity of TRPC6 modulators; shares compounds with TRPC6 inh; HEK293 TRPC4/mu-opioid, membrane potential fluorescence; percent change from control (negative = decrease, positive = increase), % at 10 µM; 69% of 2,400 active; AID 488927;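 active = membrane potential signal moved up or down beyond 5 SD of buffer control wells, in both duplicate plates, actives on both sides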
# TRPC4 ctr inh 2: mouse TRPC4 off-target activity of TRPC6 modulators, second screen; shares compounds with TRPC6 inh; HEK293 TRPC4/mu-opioid, membrane potential dye fluorescence; stimulated with maximal-effect DAMGO; inhibition, % at 10 µM; 55% of 2,400 active;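 active = drop in membrane potential signal beyond 5 SD of the control wells in both duplicate plates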;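 note: TRPC4 counter screen for TRPC6 hits run under conditions tuned for TRPC6 not TRPC4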
# TRPC6 inh conf: mouse TRPC6 inhibitor confirmation | shares compounds with TRPC6 inh | HEK293-TRPC6, membrane potential dye, ACh-evoked depolarization | inhibition, % at 10 µM | 43% of 3,300 active | AID 488960;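 active = fluorescence ratio falls more than 5 SD below the full-stimulation control mean, in both duplicate runs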;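 note: integrated fluorescence ratio of peak minus minimum over baseline after agonist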
# TRPC6 act conf: mouse TRPC6 activator confirmation | shares compounds with TRPC6 inh | HEK293-TRPC6 membrane potential dye fluorescence, FDSS | activation, % at 10 µM | 11% of 2,800 active;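 active = ratio signal rise beyond 5 SD above unstimulated control wells' mean, seen in both duplicate runs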
# Hits are given with their value; 0 = inactive; - = not tested or not shown. An excerpt weighted towards active compounds, which were near 2.9% of everything screened.
SMILES,TRPC4 potent,TRPC6 activator,Kir21 block,TRPC4 act,TRPC6 inh,TRPC4 block,HEK293 MPD ctr-2,HEK293 MPD ctr 2-2,TRPC4/MOR mod,TRPC4 ctr inh 2,TRPC6 inh conf,TRPC6 act conf,others
Cc1ccc(-c2c[n+]3c(n2-c2ccccc2)SCC3)cc1,0,0,0,0,-5.41,0,0,0,-11.0%,0,0,0,
CCOC(=O)C1(C)/C(=N/Nc2ccc(Cl)cc2)C(=O)C(=O)N1c1ccccc1 (centres undefined),0,0,0,0,0,0,-,-,-,-,-,-,
CCN(CC)CCN(Cc1cc2cc3c(cc2[nH]c1=O)OCO3)C(=S)NCc1ccco1,0,0,0,0,-5.55,0,0,0,0,58.0%,0,-,
CCOc1ccc(-n2c(-c3ccccc3)c[n+]3c2CCC3)cc1,0,0,0,0,-6.3,0,-58%,62%,-13%,30%,45%,0,
O=[N+]([O-])c1ccc2nc(SCc3cn4cc(Cl)ccc4n3)[nH]c2c1,0,0,0,0,-5.4,0,0,0,0,0,0,0,
CCOC(=O)Nc1ccc2c(c1)N(C(=O)N1CCN(C)CC1)c1ccccc1S2,0,0,0,0,-5.3,0,0,0,0,36.5%,0,0,
Cc1nc(SCC(=O)NCc2ccco2)nc(C)c1C,0,0,0,0,0,0,-,-,-,-,-,-,
COc1cccc(-c2cccc(NC(=O)C3CCN(Cc4ccc(C)o4)CC3)c2)c1,0,0,0,0,-5.32,0,127.5%,0,18.0%,44.5%,0,-,
CCc1ccc2c(c1)[C@]1(C(=O)N2)[C@@H]2C(=O)N(Cc3ccccc3)C(=O)[C@@H]2[C@@H]2CCCN21,0,0,0,0,0,0,-,-,-,-,-,-,
Nc1ccc(C(O)(C(F)(F)F)C(F)(F)F)cc1,0,0,0,0,0,0,-,-,-,-,-,-,
Cc1cccc(-c2ccc(NC(=O)C3CCN(CC4CC4)CC3)cc2)c1,0,0,0,0,0,0,-,-,-,-,-,-,
COc1ccc(-c2n(CC(=O)OC3CC(C)CCC3C(C)C)c3ccccc3[n+]2C)cc1 (centres undefined),0,15,-13,0,-5.1,0,536%,0,108%,56%,50%,192%,
Cc1ccc(OCC(=O)NCCC2=CCCCC2)cc1,0,0,0,0,-5,0,0,0,0,0,0,0,
OCc1cn(-c2ccccc2)nc1-c1ccc2c(c1)OCCO2,0,0,0,0,0,0,-,-,-,-,-,-,
CC(/C=N/n1c(-c2n[nH]c3c2CCC3)n[nH]c1=S)=C\c1ccco1,0,0,0,0,-8.44,0,-,-,-,-,69.5%,0,TRPC4 sel inh 2=0;TRPC4 spec=0;HEK293 MPD ctr 2-1=-11.0%;HEK293 MPD ctr-1=0
COc1ccccc1C(=O)C1CCCN(Cc2ccc3c(c2)OCCO3)C1 (centres undefined),0,0,0,0,0,0,-,-,-,-,-,-,
CCOC(=O)N1CCN(S(=O)(=O)c2ccc(C(=O)N(CCCN(C)C)c3nc4ccc(Cl)cc4s3)cc2)CC1,0,0,0,0,0,0,-,-,-,-,-,-,
COc1ccccc1Nc1nnc(SCC(=O)N2CCCC2)s1,0,0,0,0,0,0,-,-,-,-,-,-,
CCOC(=O)N1CCN(c2c(NCCCN(CC)CC)c(=O)c2=O)CC1,0,0,0,0,0,0,-,-,-,-,-,-,
OCCCn1c(-c2ccccc2)csc1=Nc1ccccc1,0,0,0,0,-5.8,0,382%,141%,76%,0,126%,-,
Cc1ccccc1OCC(O)Cn1c(SC(C)C)nc2c1c(=O)[nH]c(=O)n2C (centres undefined),0,0,0,0,0,0,-,-,-,-,-,-,
COc1ccc(C(=O)Nc2c(-c3ccccc3)nc3ccccn23)c(OC)c1,0,20,0,0,0,0,0,0,12%,28%,0,0,
NC1C2CN(c3nc4c(cc3F)c(=O)c(C(=O)O)cn4-c3ccc(F)cc3F)CC12 (centres undefined),0,0,0,0,-5.61,0,-273.5%,0,-46.5%,0,0,0,
CC(C)c1ccc(/C=C(\c2nc3ccccc3[nH]2)S(=O)(=O)c2ccccc2)cc1,0,0,0,0,0,0,-,-,-,-,-,-,
O=C(Oc1cccnc1)c1ccco1,0,0,0,0,0,0,-,-,-,-,-,-,
CN1CCC=C(C(=O)N2c3ccccc3Sc3ccc(Cl)cc32)C1,0,0,0,0,-5.36,0,118.0%,0,15.5%,38.5%,41.0%,-,
COc1ccc(C(=O)C2CCCN(Cc3cccn3-c3nccs3)C2)cc1F (centres undefined),0,0,0,0,0,0,-,-,-,-,-,-,
Cc1cc(N2CCC(C)CC2)nc2cccc(O)c12,0,0,0,0,-8.44,-6,-139.0%,0,-29.5%,85.5%,0,0,
O=C(CSc1nnc(-c2ccco2)n1CC1CCCO1)c1ccc(F)cc1 (centres undefined),0,0,0,0,0,0,-,-,-,-,-,-,
